These results are taken from ChEMBL document CHEMBL1124597, “Quinones. 4. Novel eicosanoid antagonists: synthesis and pharmacological evaluation” (J Med Chem, 1989).

Holding throughout (format): functional
The species entered for experiment [1] is Oryctolagus cuniculus. In words: In vitro percent inhibition against U-44,069 (10e-7 M) induced contraction of rabbit aorta at 10e-5 M concentration. The method, boiled down: (§1)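 Rabbit aortic strips (2-3 mm × 3 cm) in Krebs-Henseleit, 37 °C, 95% O2/5% CO2, 2 g resting tension, isometric recording. Drugs (final 10⁻⁵ to 10⁻⁸ M, 0.01% DMSO) added 10 min before U-44069 (2-6 nM, about 50% of the 30 mM KCl contraction). Percent inhibition, or concentration reducing contraction by 50%; duplicate means.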

For experiment [2], the species on record is Oryctolagus cuniculus. In words: In vitro percent inhibition against U-44,069 (10e-7 M) induced contraction of rabbit aorta at 10e-6 M concentration. The method, boiled down:
as §1

The species named for experiment [3] is Oryctolagus cuniculus. In words: In vitro concentration that reduced U-44069-induced contraction of the rabbit aorta by 50%. The method, boiled down: as §1
The species named for experiment [4] is Oryctolagus cuniculus. Kind of experiment: In vitro percent inhibition against U-44,069 (10e-7 M) induced contraction of rabbit aorta at 10e-7 M concentration. Summed up: as §1

The structures appear in SMILES notation.

Compound `CC1=C(C)C(=O)C(C(CCCCCC(=O)O)c2cccc(C(F)(F)F)c2)=C(C)C1=O` (stereo not given) registered an Inhibition in experiment [1] of 64%.

On to `COC1=C(OC)C(=O)C(C(CCCCCC(=O)O)c2ccc(F)cc2)=C(C)C1=O` (stereo not given), for which the Inhibition in experiment [1] was determined as 99%; in experiment [2] it was 0%. This compound gave an IC50 in experiment [3] of 3.2 µM.

For the compound `CC1=C(C)C(=O)C(C(CCCCCC(=O)O)c2ccc(Br)cc2)=C(C)C1=O` (stereo not given), the Inhibition in experiment [1] was determined as 94%; in experiment [2], 36%. The IC50 in experiment [3] was found to be 1.7 µM.

As to `CC1=C(C)C(=O)C(C(CCCCCCCC(=O)O)c2ccccc2)=C(C)C1=O` (stereo not given), the results for the Inhibition in experiment [1] and in experiment [2] were 94% and 0%, respectively. Besides, in experiment [3], the IC50 came out at 3.4 µM.

On to `COC(=O)CCCCCC(C1=C(C)C(=O)C(C)=C(C)C1=O)c1ccccc1` (stereo not given), for which the figures for the Inhibition in experiment [1] and in experiment [2] were 95% and 36%, respectively. The IC50 in experiment [3] is 1.4 µM.

In turn, `COC1=C(OC)C(=O)C(C(CCCCCC(=O)O)c2ccccc2)=C(C)C1=O` (stereo not given) showed an Inhibition in experiment [1] of 0%.

Regarding `CC1=C(C)C(=O)C(C(CCCCCC(N)=O)c2ccccc2)=C(C)C1=O` (stereo not given), the Inhibition in experiment [1] is 6%.

Regarding `CC1=C(C)C(=O)C(C(CCCCCCC(=O)O)c2ccccc2)=C(C)C1=O` (stereo not given), the Inhibition worked out at 98% in experiment [1] and 0% in experiment [2]. The compound also returned a 50% inhibitory concentration (IC50) in experiment [3] of 3.2 µM.

`CC1=C(C)C(=O)C(C(CCCCCC(=O)NCC(=O)O)c2ccccc2)=C(C)C1=O` (stereo not given) showed an Inhibition in experiment [1] of 0%.

The compound `CC1=C(C)C(=O)C(C(CCC(=O)O)c2ccccc2)=C(C)C1=O` (stereo not given) displayed an Inhibition in experiment [1] of 0%.

Turning to `CC1=C(C)C(=O)C(C(CCCCCC(=O)O)c2cccs2)=C(C)C1=O` (stereo not given), the Inhibition in experiment [1] is reported as 100%; in experiment [2], 65%; in experiment [4], 0%. The compound also showed an IC50 in experiment [3] of 0.76 µM.

`CCCCCCC(C1=C(C)C(=O)C(C)=C(C)C1=O)c1ccccc1` (stereo not given) displayed an Inhibition in experiment [1] of 25%.

The compound `CC1=C(C)C(=O)C(C(CCOc2cccc(C(=O)O)c2)c2ccccc2)=C(C)C1=O` (stereo not given) registered an Inhibition in experiment [1] of 2%.

Regarding `CC1=C(C)C(=O)C(C(CCCC#CC(=O)O)c2ccccc2)=C(C)C1=O` (stereo not given), the Inhibition in experiment [1] worked out at 72%.

As to `CC1=C(C)C(=O)C(CCCCCCC(=O)O)=C(C)C1=O`, in experiment [1], the Inhibition is recorded as 8%.

Consider `CC1=C(C)C(=O)C(C(CCCCCCO)c2ccccc2)=C(C)C1=O` (stereo not given), for which the Inhibition in experiment [1] was found to be 0%.

In turn, `CC1=C(C)C(=O)C(C(CCCCCc2nnn[nH]2)c2ccccc2)=C(C)C1=O` (stereo not given) had an Inhibition in experiment [1] of 2%.

In the case of `CC1=C(C)C(=O)C(C(CCCCCC(=O)O)c2cccc(F)c2)=C(C)C1=O` (stereo not given), the Inhibition was found to be 100% in experiment [1] and 31% in experiment [2]. This compound had an IC50 in experiment [3] of 1.9 µM.

In the case of `CC1=C(C)C(=O)C(C(CCCCCC(=O)NC(C)C)c2ccccc2)=C(C)C1=O` (stereo not given), in experiment [1], the Inhibition was determined as 8%.

As to `COc1ccc(C(CCCCCC(=O)O)C2=C(C)C(=O)C(C)=C(C)C2=O)cc1` (stereo not given), the Inhibition in experiment [1] amounted to 100%; in experiment [2] it was 3%. In experiment [3], the IC50 was 3 µM.

The compound `CC1=C(C)C(=O)C(C(CCCCCCCCC(=O)O)c2ccccc2)=C(C)C1=O` (stereo not given) had an Inhibition in experiment [1] of 41%.

Turning to `CC1=C(C)C(=O)C(C(CCCCCC(=O)O)c2ccc(Cl)cc2)=C(C)C1=O` (stereo not given), the Inhibition in experiment [1] amounted to 100%; in experiment [2] it was 91%; in experiment [4], 17%. In experiment [3], this compound showed a 50% inhibitory concentration (IC50) of 0.28 µM.

Turning to `CC1=C(C)C(=O)C(C(CCCCCC(=O)O)c2ccc(C(C)C)cc2)=C(C)C1=O` (stereo not given), the Inhibition in experiment [1] is given as 4%.

As for `CC1=C(C)C(=O)C(C(C)CCCCCC(=O)O)=C(C)C1=O` (stereo not given), the Inhibition in experiment [1] is 0%.

In the case of `CC1=C(C)C(=O)C(C(CCCCCC(=O)O)c2ccc(C)cc2)=C(C)C1=O` (stereo not given), the results for the Inhibition in experiment [1] and in experiment [2] were 100% and 50%, respectively. Moreover, in experiment [3], the IC50 is 1 µM.

Regarding `CC1=C(C)C(=O)C(C(CCCCC(=O)O)c2ccccc2)=C(C)C1=O` (stereo not given), the Inhibition in experiment [1] was found to be 63%.

As to `CC1=C(C(CCCCCC(=O)O)c2ccccc2)C(=O)c2ccccc2C1=O` (stereo not given), the values for the Inhibition in experiment [1], in experiment [2] and in experiment [4] were 100%, 99% and 20%, respectively. In experiment [3], this compound had a half-inhibitory concentration (IC50) of 0.24 µM.

In experiment [1], `CC1=C(C)C(=O)C(C(CCCCC(C)(C)C(=O)O)c2ccccc2)=C(C)C1=O` (stereo not given) displayed an Inhibition of 12%.

On to `CC1=C(C)C(=O)C(C(CCCCCC(=O)NC(C)c2ccccc2)c2ccccc2)=C(C)C1=O` (stereo not given), for which the Inhibition in experiment [1] is 33%.

Turning to `CC1=C(C(CCCCCC(=O)O)c2ccc(F)cc2)C(=O)c2ccccc2C1=O` (stereo not given), the Inhibition in experiment [1] came to 100%; in experiment [2], 100%; in experiment [4], 78%.

In experiment [1], `CC1=C(C)C(=O)C(C(CCC(=O)NCC(=O)O)c2ccccc2)=C(C)C1=O` (stereo not given) showed an Inhibition of 0%.

Turning to `COc1ccccc1C(CCCCCC(=O)O)C1=C(C)C(=O)C(C)=C(C)C1=O` (stereo not given), the Inhibition in experiment [1] is on record as 0%.

Take `CC1=C(C)C(=O)C(C(CCCCCC(=O)O)c2ccccc2C)=C(C)C1=O` (stereo not given): the Inhibition worked out at 99% in experiment [1] and 0% in experiment [2]. Further, the IC50 in experiment [3] came out at 3.2 µM.

Turning to `CC1=C(C)C(=O)C(C(CCc2cccc(C(=O)O)c2)c2ccccc2)=C(C)C1=O` (stereo not given), the Inhibition in experiment [1] is on record as 89%; in experiment [2] it was 0%.

As to `CC1=C(C)C(=O)C(C(CCCC(=O)O)c2ccccc2)=C(C)C1=O` (stereo not given), in experiment [1], the Inhibition is given as 24%.
